According to ChEMBL document CHEMBL3286172, “Exploring the role of 2-chloro-6-fluoro substitution in 2-alkylthio-6-benzyl-5-alkylpyrimidin-4(3H)-ones: effects in HIV-1-infected cells and in HIV-1 reverse transcriptase enzymes” (J Med Chem, 2014):

Assays:
[1] = system: Human immunodeficiency virus 1; test: Antiviral activity against HIV-1 harboring NNTRI-resistant reverse transcriptase K103N mutant infected in human MT4 cells assessed as inhibition of virus-induced cytopathic effect by MTT method; format: functional, organism-based; settings: Human immunodeficiency virus 1, MT4
[2] = system: Human immunodeficiency virus 1; test: Fold resistance, ratio of EC50 for HIV-1 harboring NNTRI-resistant reverse transcriptase K103N mutant infected in human MT4 cells to EC50 for wild type HIV-1 NL4-3 infected in human MT4 cells; format: functional
[3] = system: Human immunodeficiency virus 1; test: Antiviral activity against HIV-1 harboring NNTRI-resistant reverse transcriptase Y181C mutant infected in human MT4 cells assessed as inhibition of virus-induced cytopathic effect by MTT method; format: functional, organism-based; settings: Human immunodeficiency virus 1, MT4
Summary of the method: (§1)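 MT-4 lymphoid cells infected with HIV-1 carrying RT K103N, Y181C or Y188L, with a range of drug concentrations present. Viable cells counted by MTT colorimetric assay at day 5 post-infection. […] Highest concentration tested was limited by precipitation in culture medium. Means of at least two experiments.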

[4] = Selectivity index, ratio of CC50 for human MT4 cells to EC50 for wild type HIV-1 NL4-3 infected in human MT4 cells; format: toxicity, cell-based; settings: read-out: Ratio CC50/EC50
Summary of the method: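 Ratio of CC50 to EC50, both from MTT readings in MT-4 cells at day 5. CC50 was taken in mock-infected cells and EC50 in cells infected with wild-type NL4-3. Values are means of at least two experiments.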

[5] = system: Human immunodeficiency virus 1; test: Fold resistance, ratio of EC50 for HIV-1 harboring NNTRI-resistant reverse transcriptase Y181C mutant infected in human MT4 cells to EC50 for wild type HIV-1 NL4-3 infected in human MT4 cells; format: functional
Summary of the method: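 MT-4 cells infected with HIV-1 mutant (K103N or Y181C) or wild-type NL4-3, with drug present. […] Fold resistance is the mutant EC50 divided by the wild-type NL4-3 EC50. EC50 values are means of at least two experiments.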

[6] = system: Human immunodeficiency virus 1; test: Antiviral activity against wild type HIV-1 NL4-3 infected in human MT4 cells assessed as inhibition of virus-induced cytopathic effect by MTT method; format: functional, organism-based; settings: Human immunodeficiency virus 1, NL4-3, MT4
Summary of the method: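 MT-4 lymphoid cells infected with wild-type HIV-1 NL4-3 while exposed to a range of drug concentrations. Viable cells counted by tetrazolium (MTT) colorimetry at day 5 post-infection. Means of at least two experiments.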

[7] = system: Human immunodeficiency virus 1; test: Antiviral activity against HIV-1 harboring NNTRI-resistant reverse transcriptase Y188L mutant infected in human MT4 cells assessed as inhibition of virus-induced cytopathic effect by MTT method; format: functional, organism-based; settings: Human immunodeficiency virus 1, MT4; summary of the method: as §1
[8] = Cytotoxicity against human MT4 cells assessed as induction of cell death by MTT method; format: cell-based
Summary of the method: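 Mock-infected MT-4 cells exposed to a range of drug concentrations. Viability read by MTT colorimetry at day 5. […] Top concentration was limited where compound precipitated in the culture medium. Means of at least two experiments.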

[9] = system: Human immunodeficiency virus 1; test: Fold resistance, ratio of ID50 for HIV-1 recombinant NNTRI-resistant reverse transcriptase L100I mutant to ID50 for wild type HIV-1 recombinant reverse transcriptase
Summary of the method: (§2)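 Recombinant wt or mutant HIV-1 RT, purified to >95%, at 2-4 nM. RNA-dependent DNA polymerase activity with 0.5 µg poly(rA)/oligo(dT)10:1 (0.3 µM 3'-OH ends), 10 µM [3H]-dTTP and 8% final DMSO. Incorporation was sampled at 2-min intervals. ID50 came from fitting to a fully non-competitive model. Ratio is ID50 mutant/ID50 wt. Means of at least three experiments.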

[10] = system: Human immunodeficiency virus 1; test: Fold resistance, ratio of ID50 for HIV-1 recombinant NNTRI-resistant reverse transcriptase K103N mutant to ID50 for wild type HIV-1 recombinant reverse transcriptase; summary of the method: as §2
[11] = target: Human immunodeficiency virus type 1 reverse transcriptase (Human immunodeficiency virus 1) (UniProt Q72547)
[12] = system: Human immunodeficiency virus type 1 reverse transcriptase (Human immunodeficiency virus 1), Q72547 [K103N]
[13] = system: Human immunodeficiency virus type 1 reverse transcriptase (Human immunodeficiency virus 1), Q72547 [L100I]

Row | Structure (SMILES) | EC50 [1] [nM] | Ratio EC50 [2] | EC50 [3] [nM] | selectivity ratio [4] | Ratio EC50 [5] | EC50 [6] [nM] | EC50 [7] [nM] | CC50 [8] [nM] | Ratio [9] | Ratio [10] | ID50 [11] [nM] | ID50 [12] [nM] | ID50 [13] [nM]
1 | CC(C)Sc1nc(Cc2c(F)cccc2Cl)cc(=O)[nH]1 | 39200 | 103 | 17800 | > 210 | 47 | 380 | > 80000 | > 80000 | – | – | – | – | –
2 | CCCSc1nc(Cc2c(F)cccc2Cl)cc(=O)[nH]1 | 18800 | 72 | 8200 | > 308 | 31 | 260 | > 80000 | > 80000 | – | – | – | – | –
3 | CCC(C)Sc1nc(Cc2c(F)cccc2Cl)cc(=O)[nH]1 (centres undefined) | 25200 | 157 | 8300 | > 475 | 52 | 160 | > 76000 | > 76000 | – | – | – | – | –
4 | CCCCSc1nc(Cc2c(F)cccc2Cl)cc(=O)[nH]1 | 29200 | 101 | 16700 | > 262 | 58 | 290 | > 76000 | > 76000 | – | – | – | – | –
5 | O=c1cc(Cc2c(F)cccc2Cl)nc(SC2CCCC2)[nH]1 | 42100 | 281 | 18300 | > 493 | 122 | 150 | > 74000 | > 74000 | – | – | – | – | –
6 | Cc1c(Cc2c(F)cccc2Cl)nc(SC(C)C)[nH]c1=O | 10600 | 88 | 8400 | > 633 | 70 | 120 | > 76000 | > 76000 | – | – | – | – | –
7 | CCCSc1nc(Cc2c(F)cccc2Cl)c(C)c(=O)[nH]1 | 9200 | 107 | 2300 | > 884 | 27 | 86 | > 76000 | > 76000 | – | – | – | – | –
8 | CCC(C)Sc1nc(Cc2c(F)cccc2Cl)c(C)c(=O)[nH]1 (centres undefined) | 5400 | 115 | 5200 | > 1550 | 111 | 47 | > 73000 | > 73000 | – | – | – | – | –
9 | CCCCSc1nc(Cc2c(F)cccc2Cl)c(C)c(=O)[nH]1 | 20000 | 182 | 2300 | > 664 | 21 | 110 | > 73000 | > 73000 | – | – | – | – | –
10 | CC[C@H](C)Sc1nc([C@@H](C)c2c(F)cccc2Cl)cc(=O)[nH]1 | 7640 | 53 | > 73300 | > 507 | – | 144 | > 73300 | > 73000 | 4 | – | – | – | –
11 | CC[C@@H](C)Sc1nc([C@H](C)c2c(F)cccc2Cl)c(C)c(=O)[nH]1 | 15 | – | 87 | – | – | 0.06 | 390 | > 70400 | 41 | 101 | – | – | –
12 | CC[C@@H](C)Sc1nc([C@@H](C)c2c(F)cccc2Cl)c(C)c(=O)[nH]1 | 150 | – | 890 | – | – | 1.4 | 3300 | > 70400 | 37 | 69 | – | – | –
13 | CC[C@H](C)Sc1nc([C@@H](C)c2c(F)cccc2Cl)c(C)c(=O)[nH]1 | > 47000 | – | > 47000 | – | – | 3660 | > 47000 | > 47000 | 0.2 | – | – | – | –
14 | CC(c1cc(=O)[nH]c(SC2CCCC2)n1)c1c(F)cccc1Cl (racemic) | 900 | 3000 | 3000 | > 237000 | 10000 | 0.3 | > 71000 | > 71000 | – | – | 15 | 1800 | 1100
15 | CCCSc1nc(C(C)c2c(F)cccc2F)c(CC)c(=O)[nH]1 (racemic) | > 3000 | – | > 3000 | > 12 | – | 240 | > 3000 | > 3000 | – | – | 3 | 430 | 270
16 | CCc1c(C(C)c2c(F)cccc2F)nc(SC(C)CC)[nH]c1=O (racemic) | > 3000 | – | > 3000 | > 21 | – | 140 | > 3000 | > 3000 | – | – | 11 | 450 | 110
17 | CCCCSc1nc(C(CC)c2c(F)cccc2F)c(C)c(=O)[nH]1 (racemic) | > 3000 | – | > 3000 | > 130 | – | 23 | > 3000 | > 3000 | – | – | 3 | 280 | 230
18 | CC[C@H](C)Sc1nc([C@H](C)c2c(F)cccc2Cl)c(C)c(=O)[nH]1 (racemic) | > 70000 | – | 64000 | – | – | 43900 | > 70000 | > 70400 | 0.1 | – | – | – | –
19 | CCC(C)Sc1nc(O)c(C)c(C(C)c2c(F)cccc2F)n1 (racemic) | 110 | 122 | 71 | > 3330 | 79 | 0.9 | > 3000 | > 3000 | – | – | 31 | 1700 | 670
20 | Cc1c(O)nc(SC(C)C)nc1C(C)c1c(F)cccc1F (racemic) | 270 | 270 | 120 | – | 120 | 1 | > 3000 | – | – | – | 3 | 580 | 280
